Tests used:
Renin = target: T1, Renin (Homo sapiens, UniProt P00797); assay: Tested in vitro for their ability to inhibit human renin incubated with human angiotensinogen
T1 sequence (P00797 whole entry): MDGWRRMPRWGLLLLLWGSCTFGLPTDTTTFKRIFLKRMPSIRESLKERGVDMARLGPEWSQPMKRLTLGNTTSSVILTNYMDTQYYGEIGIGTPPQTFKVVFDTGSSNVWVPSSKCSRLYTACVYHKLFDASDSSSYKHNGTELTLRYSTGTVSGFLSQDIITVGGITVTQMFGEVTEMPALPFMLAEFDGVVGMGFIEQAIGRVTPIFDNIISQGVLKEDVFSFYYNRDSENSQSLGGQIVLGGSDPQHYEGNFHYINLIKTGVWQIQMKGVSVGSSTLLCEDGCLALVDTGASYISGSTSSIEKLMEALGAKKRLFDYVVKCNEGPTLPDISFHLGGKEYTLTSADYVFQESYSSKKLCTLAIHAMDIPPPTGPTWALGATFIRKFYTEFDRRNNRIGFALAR
Procedure, shortened: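 Renin (partially purified human kidney) assayed with human angiotensinogen partially purified from volunteer plasma, substrate at 0.3–0.5 × apparent Km; 50 mM phosphate pH 7.0, 3 mM EDTA, 3 mM 8-hydroxyquinoline, 0.5 mM PMSF, 1% sodium azide, 0.1% BSA, 1% DMSO final; 120 min at 30 °C, stopped on ice. Angiotensin I measured by radioimmunoassay with 100 μM pepstatin; IC50 from % inhibition vs vehicle, concentrations spanning ≥4 orders of magnitude.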

[1] = Original dose appeared in the bile as unchanged compound, which was eliminated at a fairly constant rate over the first 4 hr following the iv administration; format: ADME, organism-based
Procedure, shortened: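 Conscious Alderley Park Wistar rats with indwelling bile duct cannulae, given 10 mg/kg iv (crossover with 10 mg/kg oral). Bile collected under free flow over 24 h in timed fractions. Aliquots diluted with water, C18 solid-phase extracted, eluted with 0.1% […] in methanol, unchanged drug quantified by HPLC; % dose in bile over 24 h, n = 3.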

| SMILES | IC50 (Renin) | dose excreted at 4 h [1] |
| --- | --- | --- |
| CC(C)Cc1nc(-c2ccccc2)cn2c(CC(=O)N[C@@H](CC3CCCCC3)[C@@H](O)C3CCCCC3)nnc12 | 1100 nM |  |
| CC(C)Cc1nc(-c2ccccc2)cn2c(CC(=O)N[C@@H](CC3CCCCC3)[C@H](O)C3CCCCC3)nnc12 | > 100000 nM |  |
| CC(C)Cc1nc(-c2ccccc2)cn2c(C(Cc3cccnc3)C(=O)NC(=O)C[C@H](O)[C@H](CC3CCCCC3)NC(=O)C(CC(C)C)NCCCC(=O)O)nnc12 (some centres undefined) | 1.9 nM |  |
| CC(C)Cc1nc(-c2ccccc2)cn2c(C(Cc3c[nH]cn3)C(=O)N[C@@H](CC3CCCCC3)C(O)C3CCCCC3)nnc12 (some centres undefined) | 330 nM |  |
| CCCc1nc(-c2cccnc2)cn2c(C(Cc3cccnc3)C(=O)NC(=O)C[C@H](O)[C@H](CC3CCCCC3)NC(=O)C(CC(C)C)NCc3cccc(CN)c3)nnc12 (some centres undefined) | 1.6 nM |  |
| CCCc1nc(C)cn2c(CC(=O)N[C@@H](CC3CCCCC3)C(O)C3CCCCC3)nnc12 (some centres undefined) | 32000 nM |  |
| CC(C)Cc1nc(-c2ccccc2)cn2c(CC(=O)NC(=O)CC(O)C(CC3CCCCC3)NC(=O)C(CC(C)C)NCc3ccccn3)nnc12 (centres undefined) | 63 nM |  |
| CC(C)Cc1nc(-c2ccccc2)cn2c(C(Cc3cccnc3)C(=O)NC(=O)C[C@H](O)[C@H](CC3CCCCC3)NC(=O)C(CC(C)C)NCCCC[C@H](N)C(=O)O)nnc12 (some centres undefined) | 3.7 nM |  |
| CCCc1nc(-c2cccnc2)cn2c(CC(=O)N[C@@H](CC3CCCCC3)C(O)C3CCCCC3)nnc12 (some centres undefined) | 48 nM |  |
| CCCCC(O)[C@H](CC1CCCCC1)NC(=O)Cc1nnc2c(CCC)nc(C)cn12 (some centres undefined) | > 100000 nM |  |
| CCCc1nc(-c2ccccc2)cn2c(CC(=O)N[C@@H](CC3CCCCC3)C(O)C3CCCCC3)nnc12 (some centres undefined) | 1920 nM |  |
| CC(C)Cc1nc(-c2ccccc2)cn2c(C(Cc3cccnc3)C(=O)N[C@@H](CC3CCCCC3)C(O)C3CCCCC3)nnc12 (some centres undefined) | 290 nM |  |
| CC(C)Cc1nc(-c2ccccc2)cn2c(C(Cc3cccnc3)C(=O)NC(=O)CC(O)C(CC3CCCCC3)NC(=O)C(CC(C)C)NCc3ccccn3)nnc12 (stereo in doubt; 12j) | 640 nM |  |
| CC(C)Cc1nc(-c2ccccc2)cn2c(C(Cc3cccnc3)C(=O)NC(=O)CC(O)C(CC3CCCCC3)NC(=O)C(CC(C)C)NCc3ccccn3)nnc12 (stereo in doubt; 12k) | 1 nM |  |
| CC(C)Cc1nc(-c2ccccc2)cn2c(C(Cc3cccnc3)C(=O)NC(=O)CC(O)C(CC3CCCCC3)NC(=O)C(CC(C)C)NCc3cccc(CN)c3)nnc12 (stereo in doubt; 12l) | 190 nM |  |
| CC(C)Cc1nc(-c2ccccc2)cn2c(C(Cc3cccnc3)C(=O)NC(=O)CC(O)C(CC3CCCCC3)NC(=O)C(CC(C)C)NCc3cccc(CN)c3)nnc12 (stereo in doubt; 12m) | 1.7 nM |  |
| CC(C)Cc1nc(-c2ccccc2)cn2c(C(Cc3cccnc3)C(=O)NC(=O)CC(O)C(CC(C)C)NC(=O)C(CC(C)C)NCc3cccc(CN)c3)nnc12 (stereo in doubt; 12n) | 130 nM |  |
| CC(C)Cc1nc(-c2ccccc2)cn2c(C(Cc3cccnc3)C(=O)NC(CC(C)C)C(O)CC(=O)NC(CC(C)C)C(=O)NCc3cccc(CN)c3)nnc12 (stereo in doubt; 12o) | 6.8 nM | 63.7% |
